Test results reported in ChEMBL document CHEMBL1123302, “Antagonists of substance P. Further modifications of substance P antagonists obtained by replacing either positions 7, 9 or 7, 8 and 11 of SP with D-amino acid residues” (J Med Chem, 1986).
Values belong to the compound of their own block, whether it stands above or below them.

Assays:
[1] = target: Metabotropic glutamate receptor 3 (Rattus norvegicus) (UniProt P31422); assay: Antagonistic activity against Glutamate receptor in rat spinal cord at concentration of 21 uM.; format: functional, tissue-based
In short: (§1)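 Neonatal rat spinal cord, hemisected sagittally, superfused at 1 mL/min with oxygenated Krebs-Henseleit medium containing 0.5% urethane at room temperature. Agonists were given in 2-mL doses in the superfusate. Antagonist was superfused continuously for at least 15 min before agonist retesting. Read-out was ventral root depolarization (DC potential, ventral root vs cord body), measured as amplitude and area of response.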

Substance-P receptor [2] = target: T1, Substance-P receptor (Rattus norvegicus, UniProt P14600); assay: Compound was evaluated for the histamine releasing activity of the Substance P from isolated rat peritoneal mast cells using the procedure of Fretwell et al; format: functional, cell-based
In short: (§2)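 Histamine release from isolated rat peritoneal mast cells, method of Fretwell et al. Dose-response curves were built over a range of concentrations, and EC50 values were calculated from the curves.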

[3] = target: Substance-P receptor (Cavia porcellus) (UniProt P30547); assay: Antagonistic activity against Substance P(6-11) receptor in guinea pig ileum at concentration of 4.5 uM.; format: functional, tissue-based
In short: (§3)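 Distal ileum from Dunkin-Hartley guinea pigs (300-350 g, both sexes), held in a 5-mL bath of Krebs solution at 37 °C gassed with 95% O2/5% CO2. Agonist dose-response curves ran on a 3-min cycle with 1-min contact, then washout. Dose ratio = agonist EC50 with antagonist / EC50 alone. At least two preparations per compound; ratios below two were taken as insignificant.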

[4] = target: Substance-P receptor (Cavia porcellus) (UniProt P30547); assay: Antagonistic activity against Substance P receptor in guinea pig ileum at concentration of 1 uM.; format: functional, tissue-based; in short: as §3
[5] = target: Substance-P receptor (Cavia porcellus) (UniProt P30547); assay: Antagonistic activity against Substance P receptor in guinea pig ileum at concentration of 4.5 uM.; format: functional, tissue-based; in short: as §3
[6] = target: Substance-P receptor (Cavia porcellus) (UniProt P30547); assay: Antagonistic activity against Substance P(6-11) receptor in guinea pig ileum at concentration of 1 uM.; format: functional, tissue-based; in short: as §3
[7] = target: Substance-P receptor (Rattus norvegicus) (UniProt P14600); assay: Antagonistic activity against Substance P receptor in rat spinal cord at concentration of 43 uM.
[8] = target: Substance-P receptor (Rattus norvegicus) (UniProt P14600); assay: Antagonistic activity against Substance P receptor in rat spinal cord at concentration of 21 uM.
[9] = target: Substance-P receptor (Rattus norvegicus) (UniProt P14600); assay: Antagonistic activity against Substance P(6-11) receptor in rat spinal cord at concentration of 21 uM.
[10] = target: Substance-P receptor (Rattus norvegicus) (UniProt P14600); assay: Antagonistic activity against Substance P(6-11) receptor in rat spinal cord at concentration of 43 uM.
[11] = target: Metabotropic glutamate receptor 3 (Rattus norvegicus) (UniProt P31422); assay: Antagonistic activity against Glutamate receptor in rat spinal cord at concentration of 0.5 uM.; format: functional, tissue-based; in short: as §1
[12] = target: Metabotropic glutamate receptor 3 (Rattus norvegicus) (UniProt P31422); assay: Antagonistic activity against Glutamate receptor in rat spinal cord at concentration of 1.0 uM.; format: functional, tissue-based; in short: as §1
[13] = target: Metabotropic glutamate receptor 3 (Rattus norvegicus) (UniProt P31422); assay: Antagonistic activity against Glutamate receptor in rat spinal cord at concentration of 10.0 uM.; format: functional, tissue-based; in short: as §1
[14] = target: Metabotropic glutamate receptor 3 (Rattus norvegicus) (UniProt P31422); assay: Antagonistic activity against Glutamate receptor in rat spinal cord at concentration of 5.0 uM.; format: functional, tissue-based; in short: as §1
[15] = target: Metabotropic glutamate receptor 3 (Rattus norvegicus) (UniProt P31422); assay: Antagonistic activity against Glutamate receptor in rat spinal cord at concentration of 50.0 uM.; format: functional, tissue-based; in short: as §1
[16] = target: Substance-P receptor (Cavia porcellus) (UniProt P30547); assay: Antagonistic activity against Substance P receptor in guinea pig ileum at concentration of 0.5 uM.; format: functional, tissue-based; in short: as §3
[17] = target: Substance-P receptor (Cavia porcellus) (UniProt P30547); assay: Antagonistic activity against Substance P receptor in guinea pig ileum at concentration of 1.0 uM.; format: functional, tissue-based; in short: as §3
[18] = target: Substance-P receptor (Cavia porcellus) (UniProt P30547); assay: (§4) Antagonistic activity against Substance P receptor in guinea pig ileum at concentration of 10.0 uM.; format: functional, tissue-based; in short: as §3
[19] = target: Substance-P receptor (Cavia porcellus) (UniProt P30547); assay: (§5) Antagonistic activity against Substance P receptor in guinea pig ileum at concentration of 5.0 uM.; format: functional, tissue-based; in short: as §3
[20] = target: Substance-P receptor (Cavia porcellus) (UniProt P30547); assay: as §4; format: functional, tissue-based; in short: as §3; remark: listed apart in the source
[21] = target: Substance-P receptor (Cavia porcellus) (UniProt P30547); assay: Antagonistic activity against Substance P(6-11) receptor in guinea pig ileum at concentration of 0.5 uM.; format: functional, tissue-based; in short: as §3
[22] = target: Substance-P receptor (Cavia porcellus) (UniProt P30547); assay: Antagonistic activity against Substance P(6-11) receptor in guinea pig ileum at concentration of 1.0 uM.; format: functional, tissue-based; in short: as §3
[23] = target: Substance-P receptor (Cavia porcellus) (UniProt P30547); assay: as §5; format: functional, tissue-based; in short: as §3; remark: listed apart in the source
[24] = target: Metabotropic glutamate receptor 3 (Rattus norvegicus) (UniProt P31422); assay: Antagonistic activity against Glutamate receptor in rat spinal cord at concentration of 20 uM.; format: functional, tissue-based; in short: as §1
[25] = target: Substance-P receptor (Cavia porcellus) (UniProt P30547); assay: In vitro inhibition of substance P (6-11) hexapeptide induced contractions of the guinea pig ileum at 5 uM.; format: tissue-based
In short: (§6)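 Agonist (SP or SP(6-11)-hexapeptide) dose-response curves on a 3-min cycle with 1-min contact, then washout. Dose ratio = agonist EC50 with antagonist / EC50 alone. At least two preparations per compound; ratios below 2 taken as insignificant.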

[26] = target: Substance-P receptor (Cavia porcellus) (UniProt P30547); assay: In vitro inhibition of substance P induced contractions of the guinea pig ileum at 5 uM.; format: tissue-based; in short: as §6
[27] = target: Substance-P receptor (Rattus norvegicus) (UniProt P14600); assay: Antagonistic activity against Substance P receptor in rat spinal cord at concentration of 20 uM.
[28] = target: Substance-P receptor (Rattus norvegicus) (UniProt P14600); assay: Antagonistic activity against Substance P(6-11) receptor in rat spinal cord at concentration of 20 uM.
[29] = target: Metabotropic glutamate receptor 3 (Rattus norvegicus) (UniProt P31422); assay: Antagonistic activity against Glutamate receptor in rat spinal cord at concentration of 10 uM.; format: functional, tissue-based; in short: as §1
[30] = target: Metabotropic glutamate receptor 3 (Rattus norvegicus) (UniProt P31422); assay: Antagonistic activity against Glutamate receptor in rat spinal cord at concentration of 5 uM.; format: functional, tissue-based; in short: as §1
Substance-P receptor [31] = target: T1, Substance-P receptor; assay: Histamine releasing activity of Substance P from isolated rat peritoneal mast cells; format: functional; in short: as §2
[32] = target: Substance-P receptor (Cavia porcellus) (UniProt P30547); assay: In vitro inhibition of substance P induced contractions of the guinea pig ileum at 10 uM.; format: tissue-based; in short: as §6
[33] = target: Substance-P receptor (Cavia porcellus) (UniProt P30547); assay: In vitro inhibition of substance P (6-11) hexapeptide induced contractions of the guinea pig ileum at 10 uM.; format: tissue-based; in short: as §6
[34] = Antagonistic activity against Glutamate receptor in rat spinal cord at concentration of 50 uM.
[35] = target: Substance-P receptor (Rattus norvegicus) (UniProt P14600); assay: Antagonistic activity against Substance P receptor in rat spinal cord at concentration of 5 uM.
[36] = system: muscarinic acetylcholine receptor (Rattus norvegicus); assay: Antagonistic activity against Carbachol receptor in rat spinal cord at concentration of 5 uM.
[37] = target: Substance-P receptor (Rattus norvegicus) (UniProt P14600); assay: Antagonistic activity against Substance P receptor in rat spinal cord at concentration of 10 uM.
[38] = target: Substance-P receptor (Rattus norvegicus) (UniProt P14600); assay: Antagonistic activity against Substance P receptor in rat spinal cord at concentration of 50 uM.
[39] = system: muscarinic acetylcholine receptor (Rattus norvegicus); assay: Antagonistic activity against Carbachol receptor in rat spinal cord at concentration of 10 uM.
[40] = target: Substance-P receptor (Rattus norvegicus) (UniProt P14600); assay: Antagonistic activity against Substance P(6-11) receptor in rat spinal cord at concentration of 5 uM.
[41] = target: Substance-P receptor (Rattus norvegicus) (UniProt P14600); assay: Antagonistic activity against Substance P(6-11) receptor in rat spinal cord at concentration of 10 uM.
[42] = target: Substance-P receptor (Rattus norvegicus) (UniProt P14600); assay: Antagonistic activity against Substance P(6-11) receptor in rat spinal cord at concentration of 50 uM.

Sequence of Substance-P receptor (Rattus norvegicus) (P14600 whole entry, looked up): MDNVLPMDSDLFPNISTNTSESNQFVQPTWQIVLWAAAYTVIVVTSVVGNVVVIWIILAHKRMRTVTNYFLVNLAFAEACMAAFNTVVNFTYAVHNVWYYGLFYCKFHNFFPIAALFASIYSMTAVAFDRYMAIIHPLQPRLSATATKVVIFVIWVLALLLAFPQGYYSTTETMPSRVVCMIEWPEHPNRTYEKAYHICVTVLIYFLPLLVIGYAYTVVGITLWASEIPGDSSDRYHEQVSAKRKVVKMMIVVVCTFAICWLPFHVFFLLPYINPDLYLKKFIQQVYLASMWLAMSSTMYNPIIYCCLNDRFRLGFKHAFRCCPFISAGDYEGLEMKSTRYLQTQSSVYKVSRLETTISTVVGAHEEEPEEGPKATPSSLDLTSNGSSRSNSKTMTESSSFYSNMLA
Sequence of Substance-P receptor (Cavia porcellus) (P30547 whole entry): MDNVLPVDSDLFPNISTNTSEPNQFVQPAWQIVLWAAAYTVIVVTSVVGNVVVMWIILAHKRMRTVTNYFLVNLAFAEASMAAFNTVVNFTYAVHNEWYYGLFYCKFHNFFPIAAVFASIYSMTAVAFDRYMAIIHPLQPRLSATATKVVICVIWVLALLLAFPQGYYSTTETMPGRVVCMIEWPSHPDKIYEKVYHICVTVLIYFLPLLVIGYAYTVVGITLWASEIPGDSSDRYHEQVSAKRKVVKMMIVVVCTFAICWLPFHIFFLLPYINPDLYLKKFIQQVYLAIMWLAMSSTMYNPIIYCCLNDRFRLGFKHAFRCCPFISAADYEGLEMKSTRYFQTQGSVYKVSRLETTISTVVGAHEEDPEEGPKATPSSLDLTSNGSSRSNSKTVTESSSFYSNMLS
Sequence of Metabotropic glutamate receptor 3 (Rattus norvegicus) (P31422 23-879 limits assumed): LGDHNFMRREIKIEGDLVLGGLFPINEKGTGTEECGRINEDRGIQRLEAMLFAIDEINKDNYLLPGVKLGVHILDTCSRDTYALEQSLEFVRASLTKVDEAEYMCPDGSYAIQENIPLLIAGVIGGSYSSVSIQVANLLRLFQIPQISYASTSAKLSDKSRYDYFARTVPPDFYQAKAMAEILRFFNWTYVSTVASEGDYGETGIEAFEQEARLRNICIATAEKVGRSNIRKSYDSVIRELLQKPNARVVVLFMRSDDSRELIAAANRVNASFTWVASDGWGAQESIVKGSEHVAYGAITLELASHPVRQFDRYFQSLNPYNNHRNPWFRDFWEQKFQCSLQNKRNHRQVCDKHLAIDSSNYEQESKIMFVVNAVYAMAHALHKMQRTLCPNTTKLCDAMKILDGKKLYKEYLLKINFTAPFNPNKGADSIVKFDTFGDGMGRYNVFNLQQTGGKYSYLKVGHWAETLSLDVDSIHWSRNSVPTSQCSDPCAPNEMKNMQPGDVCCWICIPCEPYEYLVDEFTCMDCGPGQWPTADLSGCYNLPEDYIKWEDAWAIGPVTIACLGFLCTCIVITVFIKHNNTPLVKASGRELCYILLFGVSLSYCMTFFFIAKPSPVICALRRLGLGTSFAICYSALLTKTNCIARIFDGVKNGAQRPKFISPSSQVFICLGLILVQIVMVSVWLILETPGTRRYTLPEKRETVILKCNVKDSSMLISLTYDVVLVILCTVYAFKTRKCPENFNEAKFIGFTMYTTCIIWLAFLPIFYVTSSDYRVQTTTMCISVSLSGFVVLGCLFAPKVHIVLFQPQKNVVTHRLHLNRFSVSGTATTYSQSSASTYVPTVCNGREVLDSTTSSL
T1 sequence (P14600 whole entry): as the sequence (P14600 whole entry, looked up) above

Change in amplitude response [1]: -15% | IC50 (Substance-P receptor [2]): > 500 µM | Activity [3]: 10.8 dose ratio | Activity [4]: 5 dose ratio | Activity [5]: 11.4 dose ratio | Activity [6]: 9.3 dose ratio | Change in amplitude response [7]: 0% | Change in amplitude response [8]: 17% | Change in amplitude response [9]: -44% | Change in amplitude response [10]: -54%
Structure (SMILES): COC(=O)[C@H](CCSC)NC(=O)[C@H](CC(C)C)NC(=O)[C@@H](Cc1c[nH]c2ccccc12)NC(=O)[C@H](Cc1ccccc1)NC(=O)[C@@H](Cc1ccccc1)NC(=O)[C@H](CCCCNC(=O)OCc1ccccc1)NC(=O)[C@H](CC(N)=O)NC(=O)[C@@H]1CCCN1C(=O)[C@H](CCCCNC(=O)OCc1ccccc1)NC(=O)[C@@H]1CCCN1C(=O)[C@H](CCCN=C(N)N)NC(=O)OCc1ccccc1

Change in amplitude response [11]: -7% | Change in amplitude response [12]: -12% | Change in amplitude response [13]: -31% | Change in amplitude response [14]: -23% | Change in amplitude response [15]: -25% | Activity [16]: 2.4 dose ratio | Activity [17]: 3.4 dose ratio | Activity [18]: 52 dose ratio | Activity [19]: 38 dose ratio | Activity [20]: 52 dose ratio | Activity [21]: 4.2 dose ratio | Activity [22]: 20.1 dose ratio | Activity [23]: 38 dose ratio
Structure (SMILES): COC(=O)[C@@H](CCSC)NC(=O)[C@@H](CC(C)C)SCCNC(=O)[C@@H](Cc1ccccc1)NC(=O)[C@H](Cc1ccccc1)NC(=O)[C@H](CCC(N)=O)NC(=O)[C@H](CCC(N)=O)NC(=O)[C@H]1CCCN1C(=O)[C@H](CCCCNC(=O)OCc1ccccc1)NC(=O)[C@H]1CCCN1C(=O)[C@H](CCCN=C(N)N)NC(=O)OCc1ccccc1

Change in amplitude response [24]: -9% | Activity [25]: 5.1 dose ratio | Activity [4]: 3.1 dose ratio | Activity [26]: 2.8 dose ratio | Activity [6]: 3.1 dose ratio | Change in amplitude response [27]: 17% | Change in amplitude response [28]: -85%
Structure (SMILES): COC(=O)[C@H](CCSC)NC(=O)[C@H](CC(C)C)NC(=O)[C@@H](Cc1c[nH]c2ccccc12)NC(=O)[C@H](Cc1ccccc1)NC(=O)[C@@H](Cc1ccccc1)NC(=O)[C@H](CCCN=C(N)N)NC(=O)[C@H](CC(N)=O)NC(=O)[C@@H]1CCCN1C(=O)[C@H](CCCCNC(=O)OCc1ccccc1)NC(=O)[C@@H]1CCCN1C(=O)[C@H](CCCN=C(N)N)NC(=O)OC(C)(C)C

Change in amplitude response [29]: -1% | Change in amplitude response [30]: -3% | IC50 (Substance-P receptor [31]): 0.6 µM | Activity [25]: 3.2 dose ratio | Activity [32]: 31.1 dose ratio | Activity [26]: 14 dose ratio | Activity [33]: 11.1 dose ratio | Change in amplitude response [34]: 20% | Change in amplitude response [35]: -29% | Change in amplitude response [36]: -52% | Change in amplitude response [37]: 3% | Change in amplitude response [38]: -37% | Change in amplitude response [39]: -51% | Change in amplitude response [40]: -73% | Change in amplitude response [41]: -75% | Change in amplitude response [42]: -85%
Structure (SMILES): COC(=O)[C@H](CCSC)NC(=O)[C@H](CC(C)C)NC(=O)[C@@H](Cc1c[nH]c2ccccc12)NC(=O)[C@H](Cc1ccccc1)NC(=O)[C@@H](Cc1ccccc1)NC(=O)[C@H](CCCN=C(N)N)NC(=O)[C@H](CC(N)=O)NC(=O)C1CCCN1C(=O)[C@H](CCCCNC(=O)OCc1ccccc1)NC(=O)C1CCCN1C(=O)[C@H](CCCN=C(N)N)NC(=O)OCc1ccccc1 (stereo in doubt)
